Screens deposited in PubChem by several laboratories.
An excerpt weighted towards active compounds, which were near 6.4% of everything screened.
TbMetRS inhib: blocks T. brucei methionyl-tRNA synthetase activity; purified T. brucei MetRS, ATP depletion, Kinase-Glo luminescence; AID 624268; 0.4% of 360,000 active; inhibition, % at 11.9 µM;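 active = inhibition above a per-plate cutoff of the control wells' mean inhibition plus 3 SD, cut at about 5.5% in these data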;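 note: 0% = DMSO wells median and 100% = median of wells with control inhibitor compound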
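Measured by: Kinase-Glo luciferase luminescence reporting remaining unconsumed ATP. Material: purified T. brucei MetRS enzyme. Doses: 11.9 µM compound single dose, 0.9% DMSO. Medium: HEPES buffer containing pyrophosphatase, BSA, spermine, DTT. Times: 15 min preincubation, 2 h reaction, all 25 °C. Reagent: methionine, ATP and bulk E. coli tRNA.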
MPTP inh: inhibitors of mitochondrial permeability transition pore. isolated mouse mitochondria, Ca2+ swelling absorbance, 30 min. inhibition, % at 10 µM. 1.4% of 360,000 active;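 active = inhibition of 50% or more, scaled per plate between neutral and stimulator controls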;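 note: 0% = DMSO wells given calcium and 100% = 1 mM EGTA wells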
NR3A LBD binder: NR3A (human) ligand-binding domain modulation; NR3A LBD differential scanning fluorimetry, Tm shift; 0% = protein alone, 100% = glycine-bound protein; Tm shift relative to glycine control, % at 25 µM; 2.5% of 340,000 active;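 active = melting temperature shift of at least 10% of the positive control shift, at one fixed dose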
CHOP inhibitor: CHOP inhibition in unfolded protein response | inhibition, % at 10 µM | AID 2732 | 3.8% of 220,000 active | CHO-K1 CHOP-promoter luciferase, tunicamycin-induced, 15-18 h;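 active = compounds that reduced the stress-induced luciferase reporter signal by more than about 70% of percent inhibition, limit read from the data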;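 note: 0% = tunicamycin plus vehicle and 100% = wells without tunicamycin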
WT yeast gro inh: growth inhibition of WT yeast, mitochondrial fusion screen. 2.1% of 190,000 active. mitochondrial fusion phenotypic screen, WT strain. inhibition, % at 10 µM; in the data active = inhibition above about 58%; tested in S. cerevisiae
EBV gp42 block: EBV gp42 inhibition. Fluorescence polarization binding assay, mP read-out. AID 1085. 0.42% of 220,000 active. inhibition, % (tested at 21.74 µM). Q1HVG2; in the data active = inhibition above about 50%
Target sequence (Q1HVG2 whole entry, looked up): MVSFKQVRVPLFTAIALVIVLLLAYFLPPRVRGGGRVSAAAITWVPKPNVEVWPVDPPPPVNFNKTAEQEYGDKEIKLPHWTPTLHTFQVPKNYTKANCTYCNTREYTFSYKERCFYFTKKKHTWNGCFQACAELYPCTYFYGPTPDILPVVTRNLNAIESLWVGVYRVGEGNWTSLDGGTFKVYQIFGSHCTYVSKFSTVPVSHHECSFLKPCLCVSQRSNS
* hit, by the source's call.

For CCOC(=O)c1c(OCC)[nH]c2ccc(O)cc12 the results were TbMetRS inhib 0, MPTP inh -1, NR3A LBD binder -15, CHOP inhibitor 72*, WT yeast gro inh 0 and EBV gp42 block 0.
For O=C(CN1C(=O)S/C(=C\c2cc(Cl)c(O)c(Cl)c2)C1=O)Nc1ccccc1 the results were TbMetRS inhib 0, MPTP inh 3 and NR3A LBD binder 12*.
CC(=O)c1ccc(NC(=O)Nc2cccc3ccccc23)cc1 was read as TbMetRS inhib 0, MPTP inh 9 and NR3A LBD binder 13*.
For COc1nc(NCCC2=CCCCC2)nc(OC)n1 the results were TbMetRS inhib 0, MPTP inh -1, NR3A LBD binder 0, CHOP inhibitor 28, WT yeast gro inh 19 and EBV gp42 block 138*.
CCc1nc(-c2ccc(-c3ccc(OC)cc3)nc2OC)no1 was read as TbMetRS inhib -1, MPTP inh 0, NR3A LBD binder 3, CHOP inhibitor 77*, WT yeast gro inh 12 and EBV gp42 block -21.
Cc1ccc(NC(=O)CSc2ccc(C(N)=O)cc2[N+](=O)[O-])cc1 was read as TbMetRS inhib -1, MPTP inh 0, NR3A LBD binder 25*, CHOP inhibitor -10, WT yeast gro inh 13 and EBV gp42 block -4.
CCOC(=O)c1c(CN2CCOCC2)n(-c2ccccc2)c2cc(Br)c(OC)cc12 was read as TbMetRS inhib -1, MPTP inh 1, NR3A LBD binder 3, CHOP inhibitor 13, WT yeast gro inh 73* and EBV gp42 block -10.
CCCN(CC(=O)Nc1ccccc1C)C(=O)C1CCCN(C(=O)c2ccc(Cl)cc2)C1 (stereo not given) was read as TbMetRS inhib 0, MPTP inh 0 and NR3A LBD binder 3.
Screening COc1ccccc1N1CCN(C(=O)c2oc3cc(C)cc(C)c3c2C)CC1 returned TbMetRS inhib 0, MPTP inh 5, NR3A LBD binder 0, CHOP inhibitor 62, WT yeast gro inh 76* and EBV gp42 block 15.
Screening O=c1c2cc(Cl)ccc2[nH]c(=S)n1Cc1cccs1 returned TbMetRS inhib 0, MPTP inh 14, NR3A LBD binder 19*, CHOP inhibitor 97*, WT yeast gro inh 6 and EBV gp42 block -6.
For Clc1c2c(nc3ccccc13)CCC2 the results were TbMetRS inhib -1, MPTP inh 0 and NR3A LBD binder -1.
`O=C(c1cnn2c(C(F)(F)F)cc(-c3cccs3)nc12)N1CCOCC1` gave TbMetRS inhib 0, MPTP inh -1, NR3A LBD binder -1, CHOP inhibitor 13, WT yeast gro inh -10 and EBV gp42 block 10.
`CCC(C)(C)NC(=O)C(NS(=O)(=O)c1cccs1)c1ccccc1` (stereo not given) gave TbMetRS inhib -1, MPTP inh 0 and NR3A LBD binder 31*.
For Nc1ccc2c(c1)Cc1cc(N)c(Cl)cc1-2 the results were TbMetRS inhib 0, MPTP inh 0 and NR3A LBD binder 9.
For Cc1cc(Cl)c2oc(C(=O)N3CCN(c4cnccn4)CC3)c(C)c2c1 the results were TbMetRS inhib 0 and MPTP inh 1.
For CCCCCCOc1ccc(OCC(O)CN2C(=O)NC(C)(C)C2=O)cc1 (stereo not given) the results were TbMetRS inhib -1, MPTP inh 1, NR3A LBD binder 14*, CHOP inhibitor 8, WT yeast gro inh 10 and EBV gp42 block 0.
COCCCNC(=S)N1CCN(c2nc(-c3ccccc3)cs2)CC1 was read as TbMetRS inhib 0, MPTP inh 2 and NR3A LBD binder -3.
For COc1ccccc1Cc1c(-c2ccc(F)cc2)nc2ccc(Br)cn12 the results were TbMetRS inhib 0 and MPTP inh -1.
For Cc1cc(C)nc(SCc2ccc(Cl)cc2)n1 the results were TbMetRS inhib 1, MPTP inh 0 and NR3A LBD binder 0.
For COC(=O)c1cc(C(=O)c2ccc(Cl)cc2Cl)cn1C the results were TbMetRS inhib 1, MPTP inh 0, NR3A LBD binder -2, CHOP inhibitor 72*, WT yeast gro inh 17 and EBV gp42 block -6.
`Cc1cc(C)n2nc(SCC(=O)N(C)C)nc2n1` gave TbMetRS inhib -1, MPTP inh -1, NR3A LBD binder 0, CHOP inhibitor 9, WT yeast gro inh -16 and EBV gp42 block -23.
For Cc1ccc(NC(=O)CCC(=O)NNC(=S)Nc2ccc(F)cc2)c(C)c1 the results were TbMetRS inhib 0, MPTP inh -1 and NR3A LBD binder 0.
For COc1ccc(/C=N/n2c(C)nnc2C)c(OC)c1 the results were TbMetRS inhib 0, MPTP inh -4, NR3A LBD binder 2, CHOP inhibitor 14, WT yeast gro inh -12 and EBV gp42 block -9.
`O=C(N/N=C/c1ccc[nH]1)c1sc2ccccc2c1Cl` gave TbMetRS inhib -1, MPTP inh 30, NR3A LBD binder 3, CHOP inhibitor 9, WT yeast gro inh 14 and EBV gp42 block 5.
`Cc1cccc(C2c3[nH]c4ccccc4c3CCN2C(=O)c2noc3c2CCCC3)n1` (stereo not given) gave TbMetRS inhib 1, MPTP inh 0, NR3A LBD binder -5, CHOP inhibitor 32, WT yeast gro inh 60* and EBV gp42 block -2.
Screening O=C(c1ccc2oc(Cc3ccc(Cl)cc3)nc2c1)N1CCCCC1CCO (stereo not given) returned TbMetRS inhib 0, MPTP inh -1 and NR3A LBD binder 10*.
Screening CN(C(=O)c1cccc(COc2ccc(Cl)cc2Cl)c1)c1ccccc1 returned TbMetRS inhib 1, MPTP inh 1, NR3A LBD binder 1, CHOP inhibitor 36, WT yeast gro inh 77* and EBV gp42 block -4.
CC(C)Cn1c(N)c(C(=O)COC(=O)c2c(O)c(Cl)cc(Cl)c2Cl)c(=O)n(C)c1=O was read as TbMetRS inhib 0, MPTP inh 6 and NR3A LBD binder 11*.
Cn1c(=O)c2nc(NCc3ccccc3)cnc2n(C)c1=O was read as TbMetRS inhib 0, MPTP inh 0, NR3A LBD binder -1, CHOP inhibitor -5, WT yeast gro inh -8 and EBV gp42 block 20.
`CCCCCc1ccc(OCCCC[n+]2ccc(C)cc2)c(CCCCC)c1` gave TbMetRS inhib -1, MPTP inh 40, NR3A LBD binder -4, CHOP inhibitor 75*, WT yeast gro inh 98* and EBV gp42 block 6.
Cc1cc2cc(CNC(=O)c3ccco3)ccc2n1C was read as TbMetRS inhib 0, MPTP inh 3, NR3A LBD binder 0, CHOP inhibitor 10, WT yeast gro inh 5 and EBV gp42 block -5.
CC(=O)c1ccc(NC(=O)Nc2ccncc2)cc1 was read as TbMetRS inhib -1, MPTP inh 2, NR3A LBD binder 6, CHOP inhibitor -12, WT yeast gro inh 2 and EBV gp42 block -1.
